pIC50: −log10 of the molar value. The source made the active and inactive calls. The rule behind the calls is not given here.
Experiments:
MIA PaCa-2 [1] = test: Induction of apoptosis in human MIA PaCa-2 cells assessed as increase in necrotic cells at 25 nM incubated for 72 hrs by annexin V and propidium iodide staining based flow cytometry analysis relative to control; type: functional
Summary of the method: (§1)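 Cells given 25 nM compound with or without 20 μM Cu(II) and/or the ATR inhibitor VE-822 at 250 nM for 72 h. Stained with annexin V-FITC and propidium iodide, then analysed on a five-laser flow cytometer to score viable, early apoptotic, late apoptotic and necrotic fractions against vehicle.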

MIA PaCa-2 [2] = test: Cytotoxicity against human MIA PaCa2 cells assessed as reduction in cell viability at 25 nM in presence of Cu2+ and 2-DG incubated for 48 hrs by trypan blue assay; type: functional, cell-based
Summary of the method: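 MIAPACA2 cells were given 25 nM compound plus 20 μM Cu(II), with or without 2-deoxyglucose (2 mM), for 48 h. Viability was read by trypan blue staining on a Vi-Cell counter. Mean ± SD, n = 2, Student t-test.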

MIA PaCa-2 [3] = test: Induction of apoptosis in human MIA PaCa-2 cells assessed as increase in late apoptotic cells at 25 nM incubated for 72 hrs by annexin V and propidium iodide staining based flow cytometry analysis relative to control; type: functional; summary of the method: as §1
MIA PaCa-2 [4] = test: Induction of apoptosis in human MIA PaCa-2 cells assessed as reduction in viable cells at 25 nM in presence of Cu2+ incubated for 72 hrs by annexin V and propidium iodide staining based flow cytometry analysis relative to control; type: functional; summary of the method: as §1
[5] = Cytotoxicity against human PaTu 8902 cells assessed as reduction in cell viability in presence of Cu2+ incubated for 72 hrs by cell titer-glo luminescent cell viability assay; type: functional, cell-based; details: PaTu 8902, 72 h
Summary of the method: (§2)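 Cells were grown in DMEM or RPMI with 10% FBS, without antibiotics, at 37 °C, 20% O2, 5% CO2. Adherent lines were seeded at 500 cells/well. Serially diluted compound was given with 20 μM Cu(II) (CuCl2) for 72 h; leukemia models received pre-formed 1:1 copper complex. ATP was read by CellTiter-Glo luminescence. IC50 is relative to DMSO-treated cells.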

[6] = Cytotoxicity against human A13A cells assessed as reduction in cell viability in presence of Cu2+ incubated for 72 hrs by cell titer-glo luminescent cell viability assay; type: functional, cell-based; summary of the method: as §2
MIA PaCa-2 [7] = test: Induction of apoptosis in human MIA PaCa-2 cells assessed as increase in early apoptotic cells at 25 nM in presence of Cu2+ and ATRi incubated for 72 hrs by annexin V and propidium iodide staining based flow cytometry analysis relative to control; type: functional; summary of the method: as §1
MIA PaCa-2 [8] = test: Induction of apoptosis in human MIA PaCa-2 cells assessed as increase in early apoptotic cells at 25 nM incubated for 72 hrs by annexin V and propidium iodide staining based flow cytometry analysis relative to control; type: functional; summary of the method: as §1
MIA PaCa-2 [9] = test: Induction of apoptosis in human MIA PaCa-2 cells assessed as increase in necrotic cells at 25 nM in presence of ATRi incubated for 72 hrs by annexin V and propidium iodide staining based flow cytometry analysis relative to control; type: functional; summary of the method: as §1
MIA PaCa-2 [10] = test: Cytotoxicity against human MIA PaCa2 cells assessed as reduction in cell viability in presence of Cu2+ incubated for 72 hrs by cell titer-glo luminescent cell viability assay; type: functional, cell-based; details: MIA PaCa-2, 72 h; summary of the method: as §2
MIA PaCa-2 [11] = test: Induction of DNA damage in human MIA PaCa-2 cells assessed as increase in pH2A.X phosphorylation at 10 nM in presence of Cu2+ incubated for 48 hrs by immunoblot assay; type: functional, cell-based
Summary of the method: (§3)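 Treated with 10 nM compound plus 20 μM Cu(II). Lysed in RIPA buffer with protease and phosphatase inhibitors, then sonicated and centrifuged at 20 000g, 4 °C. Protein measured by micro BCA, and equal amounts run on bis-tris gels. Primary antibodies in 5% BSA/TBST; HRP-linked anti-rabbit or anti-mouse secondaries at 1:2500. Chemiluminescent detection on film; representative blot.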

[12] = Cytotoxicity against human HPDE cells assessed as reduction in cell viability in presence of Cu2+ incubated for 72 hrs by cell titer-glo luminescent cell viability assay; type: cell-based; summary of the method: as §2
MIA PaCa-2 [13] = test: Anti-OXPHOS activity in human MIA PaCa-2 cells assessed as reduction in oxygen consumption rate at 25 nM in presence of Cu2+ incubated for 24 hrs by […]; type: functional, cell-based; details: Mitochondria
Summary of the method: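 Cellular Mito Stress Test: cells treated 24 h with 25 nM compound plus 20 μM Cu(II), then incubated in unbuffered DMEM with 25 mM glucose, 1 mM pyruvate and 2 mM glutamine. OCR was read on an XF24 analyzer and normalized per μg protein. It was read at baseline and after serial 1 μM oligomycin, 0.75 μM FCCP, and 1 μM rotenone plus myxothiazol.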

MOLT-4 = test: Cytotoxicity against human MOLT-4 cells assessed as reduction in cell viability in presence of Cu2+ incubated for 72 hrs by cell titer-glo luminescent cell viability assay; type: functional, cell-based; details: MOLT-4, 72 h; summary of the method: as §2
MIA PaCa-2 [14] = test: Induction of DNA damage in human MIA PaCa-2 cells assessed as decrease in GTP level at 25 nM in presence of Cu2+ incubated for 48 hrs by LC-MS/MS analysis; type: functional, cell-based
Summary of the method: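 MIAPACA2 cells were given 25 nM compound plus 20 μM Cu(II) for 48 h in glucose-free DMEM with 10% dialyzed FBS and 11 mM [U-13C6]glucose. Nucleotide pools were quantified by LC-MS/MS with multiple reaction monitoring. Mean ± SD, n = 3, two-way ANOVA with Bonferroni correction.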

MIA PaCa-2 [15] = test: Induction of apoptosis in human MIA PaCa-2 cells assessed as increase in necrotic cells at 25 nM in presence of Cu2+ incubated for 72 hrs by annexin V and propidium iodide staining based flow cytometry analysis relative to control; type: functional; summary of the method: as §1
MIA PaCa-2 [16] = test: Induction of apoptosis in human MIA PaCa-2 cells assessed as increase in late apoptotic cells at 25 nM in presence of ATRi incubated for 72 hrs by annexin V and propidium iodide staining based flow cytometry analysis relative to control; type: functional; summary of the method: as §1
MIA PaCa-2 [17] = test: Induction of DNA damage in human MIA PaCa-2 cells assessed as decrease in rGTP level at 25 nM in presence of Cu2+ incubated for 48 hrs by LC-MS/MS analysis; type: functional, cell-based
Summary of the method: (§4)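 Cells in DMEM or RPMI with 10% FBS, 37 °C, 5% CO2. Treated with 25 nM compound plus 20 μM Cu(II) for 48 h. Nucleotide pools quantified by LC-MS/MS with multiple reaction monitoring. Cells were in glucose-free DMEM with 10% dialyzed FBS and 11 mM [U-13C6]glucose for 48 h, and glucose-labeled pools were compared. Mean ± SD, n = 3, two-way ANOVA with Bonferroni correction.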

ASPC1 = test: Cytotoxicity against human ASPC1 cells assessed as reduction in cell viability in presence of Cu2+ incubated for 72 hrs by cell titer-glo luminescent cell viability assay; type: functional, cell-based; details: ASPC1, 72 h; summary of the method: as §2
MIA PaCa-2 [18] = test: Induction of DNA damage in human MIA PaCa-2 cells assessed as decrease in dGTP level at 25 nM in presence of Cu2+ incubated for 48 hrs by LC-MS/MS analysis; type: functional, cell-based; summary of the method: as §4
MIA PaCa-2 [19] = test: Induction of DNA damage in human MIA PaCa-2 cells assessed as increase in CHEK2 phosphorylation at 10 nM in presence of Cu2+ incubated for 48 hrs by immunoblot assay; type: functional, cell-based; summary of the method: as §3

CN(C)C(=S)NN=Cc1nccc2cc(F)ccc12
Activity (MIA PaCa-2 [1]): 2.49%
Activity (MIA PaCa-2 [2]): Active
Activity (MIA PaCa-2 [3]): 0.79%
Activity (MIA PaCa-2 [4]): 77.5%
pIC50 [5]: 9.00
pIC50 [6]: 9.00
Activity (MIA PaCa-2 [7]): 24.8%
Activity (MIA PaCa-2 [8]): 1.85%
Activity (MIA PaCa-2 [9]): 7.34%
IC90 (MIA PaCa-2 [10]): 21.6 nM
Activity (MIA PaCa-2 [11]): Active
Activity [12]: Non-Toxic
Activity (MIA PaCa-2 [13]): Active
pIC50 (MOLT-4): 9.00
Activity (MIA PaCa-2 [14]): inactive
Activity (MIA PaCa-2 [15]): 4.86%
Activity (MIA PaCa-2 [16]): 18.8%
Activity (MIA PaCa-2 [17]): Active
pIC50 (ASPC1): 9.00
Activity (MIA PaCa-2 [18]): Active
Activity (MIA PaCa-2 [19]): Active
